Experimental data reported in ChEMBL document CHEMBL4261628, “1H-pyrrolo[2,3-b]pyridine: A new scaffold for human neutrophil elastase (HNE) inhibitors” (Bioorg Med Chem, 2018).
The source made the active and inactive calls. The calls are words filed in the database; no cut-off is given here.

Target: T1, Neutrophil elastase (Homo sapiens) (UniProt P08246)
T1 sequence (whole entry): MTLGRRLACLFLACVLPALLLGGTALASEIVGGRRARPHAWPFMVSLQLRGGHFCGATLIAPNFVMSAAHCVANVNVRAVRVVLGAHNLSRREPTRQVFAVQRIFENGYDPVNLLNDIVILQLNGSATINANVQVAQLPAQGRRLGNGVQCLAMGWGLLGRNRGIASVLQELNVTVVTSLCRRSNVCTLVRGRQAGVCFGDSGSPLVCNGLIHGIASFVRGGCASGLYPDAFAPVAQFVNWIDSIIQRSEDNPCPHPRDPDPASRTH
Assay: Inhibition of human neutrophil elastase at 50 uM using N-methylsuccinyl-Ala-Ala-Pro-Val-7-amino-4-methylcoumarin as substrate measured every 30 secs for 10 mins by fluorescence assay
Summary of the method: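 HNE (20 mU/mL) in 200 mM Tris-HCl pH 7.5 with 0.01% BSA and 0.05% Tween-20. Compound from 5 mM DMSO stock, 1% DMSO final, tested up to 50 µM. Reaction started with 25 µM final substrate. Fluorescence read at ex 355/em 460 nm, 25 °C. No inhibition at 50 µM is reported as N.A.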

Row | inhibition | Compound
1 | inactive | Cc1cccc(C(=O)n2ccc3cccnc32)c1
2 | inactive | N#Cc1cn(CC(=O)Nc2ccccc2)c2ncccc12
3 | inactive | Cc1cccc(C(=O)n2cc(-c3ccsc3)c3cccnc32)c1
4 | inactive | CCOC(=O)c1cn(CC(=O)Nc2ccccc2)c2ncccc12

Row | Compound | inhibition
5 | Cn1cc(C(=O)Nc2ccccc2)c2cccnc21 | inactive

Test system: not listed separately
Assay: Half life in 0.05 M phosphate buffer of pH 7.3 at 25 degC by spectrophotometric analysis
Assay type: physicochemical

Row | half-life [h] | Compound
6 | 3.5 | CCOC(=O)c1cn(C(=O)c2cccc(C)c2)c2ncccc12
7 | 14.4 | CCOC(=O)c1cn(C(=O)C2CC2)c2ncccc12
8 | 4.3 | CCOC(=O)c1cn(C(=O)c2ccc(C)cc2)c2ncccc12
9 | 1.9 | Cc1cccc(C(=O)n2cc(C#N)c3cccnc32)c1
10 | 1.9 | CCCCC(=O)n1cc(C#N)c2cccnc21
11 | 6.8 | N#Cc1cn(C(=O)C2CC2)c2ncccc12
12 | 3.4 | Cc1cccc(C(=O)n2cc(C(=O)Nc3ccccc3)c3cccnc32)c1
13 | 0.4 | Cc1cccc(C(=O)n2cc([N+](=O)[O-])c3cccnc32)c1
14 | 2.4 | Cc1cccc(C(=O)n2cc(-c3nc(C)no3)c3cccnc32)c1
15 | 2.6 | Cc1ccc(C(=O)n2cc(C#N)c3cccnc32)cc1
